Measured values taken from paper PMC5362268 (Cell, 2017).
Residues, ends and D or L forms follow the SMILES beside them. *: point of attachment. Cbz = O=C(OCc1ccccc1)*

Key:
[1] = tested on: DLD-1 cells; assay: Pan-RAS siRNA knockdown and viability; assay type: cell-based, human; details: si-panRAS vs non-targeting siRNA, 24 h, CellTiter-Glo
In short: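 DLD-1 cells reverse-transfected in 6-well plates with siRNA pools against HRAS, KRAS and NRAS, or a non-targeting pool. Cells then re-suspended in serum-free RPMI and seeded at 10,000 cells/well in 384-well plates overnight. Dilution series added from 10× stocks in serum-free Opti-mem; 24 h incubation; viability by CellTiter-Glo.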

[2] = tested on: BRAF^V600E-CAAX-expressing MEF cells; assay: Viability assay in mouse embryo fibroblasts; assay type: cell-based; details: compared with Kras^lox/lox MEFs

| SMILES | effect of combined HRAS, NRAS and KRAS knockdown on compound lethality [1] | sensitivity of BRAF^V600E-CAAX-expressing cells [2] |
| --- | --- | --- |
| CC(C)C[C@@H](C=O)NC(=O)[C@H](CC(C)C)NC(=O)[C@H](CC(C)C)NC(=O)OCc1ccccc1 [MG132, reference compound] (Cbz-Leu-Leu-Leu-aldehyde) | did not sensitize |  |
| CCCS(=O)(=O)Nc1ccc(F)c(C(=O)c2c[nH]c3ncc(-c4ccc(Cl)cc4)cc23)c1F [vemurafenib, reference compound] |  | more sensitive |
